This is an account of results in ChEMBL document CHEMBL3425405, “Discovery of Small Molecules for Up-Regulating the Translation of Antiamyloidogenic Secretase, a Disintegrin and Metalloproteinase 10 (ADAM10), by Binding to the G-Quadruplex-Forming Sequence in the 5' Untranslated Region (UTR) of Its mRNA” (J Med Chem, 2015).

In the assay the target is T1, Disintegrin and metalloproteinase domain-containing protein 10 (Homo sapiens) (UniProt O14672).
T1 sequence (whole entry): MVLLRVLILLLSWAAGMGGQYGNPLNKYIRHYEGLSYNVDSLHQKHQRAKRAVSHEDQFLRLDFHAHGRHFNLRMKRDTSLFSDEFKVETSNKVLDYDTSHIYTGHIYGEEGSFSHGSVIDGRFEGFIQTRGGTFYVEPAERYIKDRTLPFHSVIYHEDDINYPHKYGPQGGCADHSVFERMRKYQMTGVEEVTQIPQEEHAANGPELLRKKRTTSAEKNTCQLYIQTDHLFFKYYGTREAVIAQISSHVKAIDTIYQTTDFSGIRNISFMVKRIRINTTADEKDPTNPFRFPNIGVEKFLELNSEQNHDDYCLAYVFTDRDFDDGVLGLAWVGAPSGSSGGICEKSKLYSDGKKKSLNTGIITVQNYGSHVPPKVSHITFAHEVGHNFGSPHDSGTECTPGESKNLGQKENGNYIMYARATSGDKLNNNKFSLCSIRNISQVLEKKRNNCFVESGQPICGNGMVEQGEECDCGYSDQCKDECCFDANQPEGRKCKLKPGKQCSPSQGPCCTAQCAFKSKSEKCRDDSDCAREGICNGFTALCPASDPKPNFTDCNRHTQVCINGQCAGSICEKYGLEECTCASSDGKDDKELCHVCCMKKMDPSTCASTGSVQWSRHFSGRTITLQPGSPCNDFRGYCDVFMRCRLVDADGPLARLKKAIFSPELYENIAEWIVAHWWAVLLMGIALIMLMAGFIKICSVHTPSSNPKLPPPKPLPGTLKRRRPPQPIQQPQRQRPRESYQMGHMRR
As to the kind of experiment: Activation of human recombinant ADAM10 assessed as increase in enzyme activity at 0.25 to 4 uM pre-incubated for 20 mins before fluorogenic alpha-secretase substrate addition and measured 1 hr post substrate addition by monochromator-based multimode microplate reader based method. In short, it runs like this: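 Recombinant human ADAM10 (50 ng total protein per sample) preincubated 20 min with 0, 0.25, 0.5, 1, 2, 4 μM compound. Then 2× reaction buffer added (50 μM Tris, 4 μM ZnCl2, 0.01% Brij-35, pH 9.0) with 20 μM fluorogenic α-secretase substrate. Incubated 1 h at 37 °C in the dark; fluorescence read at ex 340/em 490 nm.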

Active and inactive are the calls of the source. The calls are words filed in the database; no cut-off is given here.

Consider `CCn1c2ccccc2c2cc(/C=C/c3cc(N4CCN(C)CC4)c4ccccc4[n+]3C)ccc21.[I-]`, for which the result was Active.
